Converted amounts (≈) assume the structure as drawn. The source made the active and inactive calls. The calls are words filed in the database; no cut-off is given here.

A word on the IC50: it is the concentration that gives 50% inhibition. Low readings indicate inhibition by little substance, high ones a need for much substance. For orientation: % inhibition means the relative decrease from the control value, in per cent. A high value points to a strong effect.

Experiment [1] relates to HL-60. Description: Induction of cell differentiation of human HL60 cells at 4 ug/mL after 4 days by non-specific esterase determination. The class given is functional, cell-based. Conditions: for % differentiation: HL-60, 96 h. The essentials:
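HL-60 cells kept in RPMI 1640 with 10% fetal calf serum and penicillin/streptomycin at 37 °C, 5% CO2. Cells at 1.2 × 10^5 cells/mL, preincubated 18 h, then added to compounds in DMSO (final 0.1% v/v). After 4 days, α-naphthyl acetate esterase was stained cytochemically, ≥200 cells counted microscopically in duplicate, and the % differentiated cells recorded.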

In experiment [2] the test system is Col2. Nature of the experiment: Antiproliferative activity against human Col2 cells after 3 days by sulforhodamine B assay. The class given is functional, cell-based. Conditions: for IC50: Col2, 72 h. The essentials: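 Col2 human colon cancer cells grown in MEME with 10% NEAA, antibiotic-antimycotic and 10% FBS at 37 °C, 5% CO2. Exponentially growing cells were added to wells containing compounds in DMSO and grown 3 days. Cells were then TCA-fixed and stained with 0.4% SRB in 1% acetic acid, and the dye was solubilized in 0.1 M Tris. Absorbance read at 515 nm; % growth calculated against day-0 and DMSO-control absorbances.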
Background: Sulforhodamine B stains cellular protein and so reports cell mass.

Experiment [3] is described as follows: Inhibition of 7,12-dimethylbenz[a]anthracene-induced preneoplastic lesions in a BALB/c mouse mammary gland culture at 10 ug/mL treated for 10 days before DMBA-challenge measured after 14 days. The experiment is classed as functional, tissue-based. The essentials: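 BALB/c female mice were primed 9 days with estradiol (1 µg) and progesterone (1 mg). Second thoracic mammary glands were cultured 10 days at 37 °C in 95% O2/5% CO2 in Waymouth's 752/1 MB medium with insulin, prolactin, aldosterone and hydrocortisone. DMBA 2 µg/mL was given at 72–96 h and compounds on days 1–10. Glands then regressed 14 days with insulin only and were scored for lesion incidence. % inhibition is relative to the DMBA control.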

Consider `COC(=O)/C=C/[C@@H]1CC[C@@]2(C)CC[C@@H](OC(C)=O)[C@@](C)(O)[C@@H]2C1`, for which the % differentiation in experiment [1] was < 10%. Also, the 50% inhibitory concentration (IC50) in experiment [2] was > 20 µg/mL.
For `C=C1C(=O)O[C@@H]2C[C@H](C)[C@@]3(O)CC[C@@](C)(C[C@@H](OC(=O)C(C)C)[C@@H]12)O3`, the result in experiment [1] and in experiment [2] was inactive.
Regarding `C=C1C(=O)O[C@@H]2/C=C(/C)C(=O)[C@@H]3O[C@H]3[C@](C)(O)C[C@@H](OC(=O)C(C)C)[C@@H]12`, the % differentiation in experiment [1] was < 10%. The % inhibition in experiment [3] came out at 44.4%. Besides, in experiment [2], inhibition was half-maximal at 1.7 µg/mL (≈ 4.67 µM) (IC50).
The matching figures for `C=C1C(=O)O[C@H]2[C@H]1[C@H](OC(=O)C(C)C)C[C@@]1(C)[C@H](O)C[C@H](OC(C)=O)C(=C)[C@H]21`: 33.9%, 63% and 5.9 µg/mL (≈ 15 µM).
For `C=C1C(=O)O[C@@H]2C[C@H](C)[C@@]3(O)C[C@H](O)[C@@](C)(C[C@@H](OC(=O)C(C)C)[C@@H]12)O3`, the result in experiment [1] and in experiment [2] was inactive.
On to `C=C(C(=O)OC)[C@@H]1CC[C@@]2(C)CC[C@@H](OC(C)=O)[C@@](C)(O)[C@@H]2C1`, for which the result in experiment [1] and in experiment [2] was inactive.
In the case of `C=C1C(=O)O[C@H]2[C@H]1[C@H](OC(=O)C(C)C)C[C@@](C)(O)[C@@H]1CC(=O)[C@@](C)(O)[C@H]21`, the % differentiation in experiment [1] was 32.4%. This compound came in with a % inhibition in experiment [3] of 48.7%. Moreover, the half-inhibitory concentration (IC50) in experiment [2] was 18.9 µg/mL (≈ 51.6 µM).
The like results for `C=C1C(=O)O[C@@H]2/C=C(/C)C(=O)/C=C/[C@](C)(O)C[C@@H](OC(=O)C(C)C)[C@@H]12` [TAGITININ C] were, in that order, 20%, 44.4% and 0.7 µg/mL (≈ 2.01 µM).
`C=C1C(=O)O[C@@H]2C[C@H](C)[C@]3(O)O[C@@](C)(C[C@H]3O)C[C@@H](OC(=O)C(C)C)[C@@H]12`: the % differentiation in experiment [1] is < 10%. Further, the half-inhibitory concentration (IC50) in experiment [2] was > 20 µg/mL.
The compound `C=C1C(=O)O[C@H]2[C@H]1[C@H](OC(=O)C(C)C)C[C@@]1(C)[C@H](O)C[C@H](OC(C)=O)[C@@](C)(O)[C@H]21` [TITHOFOLINOLIDE] displayed a % differentiation in experiment [1] of 37.4%. This compound displayed a % inhibition in experiment [3] of 40.2%. Also, the IC50 in experiment [2] is > 20 µg/mL.

For the origin of these results see ChEMBL document CHEMBL1148122, “Sesquiterpenoids from Tithonia diversifolia with potential cancer chemopreventive activity” (J Nat Prod, 2002).
